Experimental data reported in ChEMBL document CHEMBL2177098, “Synthesis and evaluation of novel ¹⁸F labeled 2-pyridinylbenzoxazole and 2-pyridinylbenzothiazole derivatives as ligands for positron emission tomography (PET) imaging of β-amyloid plaques” (J Med Chem, 2012).

Tests used:
Kidney [1] = test: Drug uptake in ICR mouse kidney at 370 kBq/100 ul, iv at 30 mins by gamma-counting analysis; type: ADME, organism-based; conditions: in vivo, 0.5 h
In short: (§1)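 Male ICR mice (5 weeks, about 20 g) got 18F tracer in saline (370 KBq per 100 μL) via tail vein; n = 5 per time point, killed at 2, 10, 30, 60 min. Organs weighed and γ-counted; percent dose per gram wet tissue from comparison with diluted injectate aliquots.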

Stomach [2] = test: Drug uptake in ICR mouse stomach assessed per organ at 370 kBq/100 ul, iv at 2 mins by gamma-counting analysis; type: ADME, organism-based; conditions: in vivo
In short: (§2)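 Male ICR mice (5 weeks, about 20 g) got 18F tracer in saline (370 KBq per 100 μL) via tail vein; n = 5 per time point, killed at 2, 10, 30, 60 min. Organs removed and γ-counted against diluted injectate; expressed as % injected dose per organ.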

Lung [3] = test: Drug uptake in ICR mouse lung at 370 kBq/100 ul, iv at 60 mins by gamma-counting analysis; type: ADME, organism-based; conditions: in vivo, 1 h; in short: as §1
Kidney [4] = test: Drug uptake in ICR mouse kidney at 370 kBq/100 ul, iv at 2 mins by gamma-counting analysis; type: ADME, organism-based; conditions: in vivo; in short: as §1
Stomach [5] = test: Drug uptake in ICR mouse stomach assessed per organ at 370 kBq/100 ul, iv at 60 mins by gamma-counting analysis; type: ADME, organism-based; conditions: in vivo, 1 h
In short: (§3)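 Normal male ICR mice (5 weeks, about 20 g) received the ¹⁸F tracer in saline (370 KBq per 100 μL) by tail-vein injection. Groups of n = 5 were killed at 2, 10, 30 and 60 min. Organs were removed, weighed and γ-counted against diluted aliquots of the injectate, giving % dose per gram. Stomach and intestine were expressed per organ. The brain ratio is 2 min/60 min uptake. Values are mean ± SD.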

Blood [6] = test: Drug uptake in ICR mouse blood at 370 kBq/100 ul, iv at 30 mins by gamma-counting analysis; type: ADME, organism-based; conditions: in vivo, 0.5 h; in short: as §1
Kidney [7] = test: Drug uptake in ICR mouse kidney at 370 kBq/100 ul, iv at 60 mins by gamma-counting analysis; type: ADME, organism-based; conditions: in vivo, 1 h; in short: as §1
Heart [8] = test: Drug uptake in ICR mouse heart at 370 kBq/100 ul, iv at 60 mins by gamma-counting analysis; type: ADME, organism-based; conditions: in vivo, 1 h; in short: as §1
Intestine [9] = test: Drug uptake in ICR mouse intestine assessed per organ at 370 kBq/100 ul, iv at 30 mins by gamma-counting analysis; type: ADME, organism-based; conditions: in vivo, 0.5 h; in short: as §2
Heart [10] = test: Drug uptake in ICR mouse heart at 370 kBq/100 ul, iv at 10 mins by gamma-counting analysis; type: ADME, organism-based; conditions: in vivo; in short: as §1
Blood [11] = test: Drug uptake in ICR mouse blood at 370 kBq/100 ul, iv at 10 mins by gamma-counting analysis; type: ADME, organism-based; conditions: in vivo; in short: as §1
Spleen [12] = test: Drug uptake in ICR mouse spleen at 370 kBq/100 ul, iv at 2 mins by gamma-counting analysis; type: ADME, organism-based; conditions: in vivo; in short: as §1
Kidney [13] = test: Drug uptake in ICR mouse kidney at 370 kBq/100 ul, iv at 10 mins by gamma-counting analysis; type: ADME, organism-based; conditions: in vivo; in short: as §1
Bone [14] = test: Drug uptake in ICR mouse bone at 370 kBq/100 ul, iv at 10 mins by gamma-counting analysis; type: ADME, organism-based, Bone element; conditions: in vivo; in short: as §1
Brain [15] = test: Ratio of drug uptake in brain at 2 mins to drug uptake in brain at 60 mins in ICR mouse at 370 KBq/100 ul, iv; type: ADME, organism-based; conditions: in vivo; in short: as §3
Liver [16] = test: Drug uptake in ICR mouse liver at 370 kBq/100 ul, iv at 2 mins by gamma-counting analysis; type: ADME, organism-based; conditions: in vivo; in short: as §1
Liver [17] = test: Drug uptake in ICR mouse liver at 370 kBq/100 ul, iv at 10 mins by gamma-counting analysis; type: ADME, organism-based; conditions: in vivo; in short: as §1
Brain [18] = test: Drug uptake in ICR mouse brain at 370 kBq/100 ul, iv at 10 mins by gamma-counting analysis; type: ADME, organism-based; conditions: in vivo; in short: as §1
Stomach [19] = test: Drug uptake in ICR mouse stomach assessed per organ at 370 kBq/100 ul, iv at 10 mins by gamma-counting analysis; type: ADME, organism-based; conditions: in vivo; in short: as §2
Liver [20] = test: Drug uptake in ICR mouse liver at 370 kBq/100 ul, iv at 30 mins by gamma-counting analysis; type: ADME, organism-based; conditions: in vivo, 0.5 h; in short: as §1
Lung [21] = test: Drug uptake in ICR mouse lung at 370 kBq/100 ul, iv at 30 mins by gamma-counting analysis; type: ADME, organism-based; conditions: in vivo, 0.5 h; in short: as §1
Brain [22] = test: Drug uptake in wild type C57BL6 mouse brain at 370 KBq/100 ul after 1 hr by autoradiographic analysis; type: ADME, tissue-based; conditions: in vitro
In short: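 Paraffin brain sections from 12-month-old male control C57BL6 mice were deparaffinized through xylene and graded ethanol, then held in PBS (0.2 M, pH 7.4) for 30 min. They were incubated with the ¹⁸F tracer (370 KBq per 100 μL) for 1 h at room temperature. Sections were washed in 40% EtOH, rinsed with water for 1 min, dried, and exposed to a phosphor plate for 2 h. The same sections were then stained with thioflavin S.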

Spleen [23] = test: Drug uptake in ICR mouse spleen at 370 kBq/100 ul, iv at 30 mins by gamma-counting analysis; type: ADME, organism-based; conditions: in vivo, 0.5 h; in short: as §1
[24] = n-Octanol-PBS buffer partition coefficient, log D of the compound at 1.5 MBq after 3 mins at pH 7.4; type: physicochemical
In short: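 The tracer was partitioned between n-octanol and PBS by vortexing for 3 min at room temperature, then centrifuged for 5 min at 3000 rpm. Samples of the octanol (50 μL) and aqueous (500 μL) layers were counted. log D is the log of the octanol/PBS counts-per-gram ratio. The octanol layer was repartitioned until values were consistent. Measured in triplicate and repeated three times.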

Spleen [25] = test: Drug uptake in ICR mouse spleen at 370 kBq/100 ul, iv at 10 mins by gamma-counting analysis; type: ADME, organism-based; conditions: in vivo; in short: as §1
Intestine [26] = test: Drug uptake in ICR mouse intestine assessed per organ at 370 kBq/100 ul, iv at 2 mins by gamma-counting analysis; type: ADME, organism-based; conditions: in vivo; in short: as §2
[27] = Displacement of [125I]-IMPY from amyloid beta (1 to 42) fibrils after 2 hrs by gamma-counting analysis
In short: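 Competition binding with aggregated Aβ1-42 fibrils and [125I]IMPY (60000−100000 cpm/100 μL) in 0.05% BSA (1 mL total); inhibitors 10⁻⁴−10^−8.5 M in ethanol. Incubated 37 °C for 2 h, then GF/B vacuum filtration with PBS (0.02 M, pH 7.4) washes and γ counting. Three repeats; IC50 converted to Ki by Cheng−Prusoff.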

Lung [28] = test: Drug uptake in ICR mouse lung at 370 kBq/100 ul, iv at 2 mins by gamma-counting analysis; type: ADME, organism-based; conditions: in vivo; in short: as §1
Heart [29] = test: Drug uptake in ICR mouse heart at 370 kBq/100 ul, iv at 2 mins by gamma-counting analysis; type: ADME, organism-based; conditions: in vivo; in short: as §1
Blood [30] = test: Drug uptake in ICR mouse blood at 370 kBq/100 ul, iv at 60 mins by gamma-counting analysis; type: ADME, organism-based; conditions: in vivo, 1 h; in short: as §1
Stomach [31] = test: Drug uptake in ICR mouse stomach assessed per organ at 370 kBq/100 ul, iv at 30 mins by gamma-counting analysis; type: ADME, organism-based; conditions: in vivo, 0.5 h; in short: as §2
Brain [32] = test: Drug uptake in ICR mouse brain at 370 kBq/100 ul, iv at 30 mins by gamma-counting analysis; type: ADME, organism-based; conditions: in vivo, 0.5 h; in short: as §1
Brain [33] = test: Drug uptake in ICR mouse brain at 370 kBq/100 ul, iv at 2 mins by gamma-counting analysis; type: ADME, organism-based; conditions: in vivo; in short: as §1
Liver [34] = test: Drug uptake in ICR mouse liver at 370 kBq/100 ul, iv at 60 mins by gamma-counting analysis; type: ADME, organism-based; conditions: in vivo, 1 h; in short: as §1
Bone [35] = test: Drug uptake in ICR mouse bone at 370 kBq/100 ul, iv at 30 mins by gamma-counting analysis; type: ADME, organism-based, Bone element; conditions: in vivo, 0.5 h; in short: as §1
Intestine [36] = test: Drug uptake in ICR mouse intestine assessed per organ at 370 kBq/100 ul, iv at 60 mins by gamma-counting analysis; type: ADME, organism-based; conditions: in vivo, 1 h; in short: as §2
Blood [37] = test: Drug uptake in ICR mouse blood at 370 kBq/100 ul, iv at 2 mins by gamma-counting analysis; type: ADME, organism-based; conditions: in vivo; in short: as §1
Spleen [38] = test: Drug uptake in ICR mouse spleen at 370 kBq/100 ul, iv at 60 mins by gamma-counting analysis; type: ADME, organism-based; conditions: in vivo, 1 h; in short: as §1
Intestine [39] = test: Drug uptake in ICR mouse intestine assessed per organ at 370 kBq/100 ul, iv at 10 mins by gamma-counting analysis; type: ADME, organism-based; conditions: in vivo; in short: as §2
Heart [40] = test: Drug uptake in ICR mouse heart at 370 kBq/100 ul, iv at 30 mins by gamma-counting analysis; type: ADME, organism-based; conditions: in vivo, 0.5 h; in short: as §1
Bone [41] = test: Drug uptake in ICR mouse bone at 370 kBq/100 ul, iv at 60 mins by gamma-counting analysis; type: ADME, organism-based, Bone element; conditions: in vivo, 1 h; in short: as §1
Brain [42] = test: Drug uptake in ICR mouse brain at 370 kBq/100 ul, iv at 60 mins by gamma-counting analysis; type: ADME, organism-based; conditions: in vivo, 1 h; in short: as §1
Bone [43] = test: Drug uptake in ICR mouse bone at 370 kBq/100 ul, iv at 2 mins by gamma-counting analysis; type: ADME, organism-based, Bone element; conditions: in vivo; in short: as §1
Lung [44] = test: Drug uptake in ICR mouse lung at 370 kBq/100 ul, iv at 10 mins by gamma-counting analysis; type: ADME, organism-based; conditions: in vivo; in short: as §1

CN(C)c1ccc(-c2nc3cc(OCC[18F])ccc3o2)cn1
Drug uptake (Kidney [1]): 2.44 % ID/g | Drug uptake (Stomach [2]): 2.44 %ID | Drug uptake (Lung [3]): 1.79 % ID/g | Drug uptake (Kidney [4]): 8.48 % ID/g | Drug uptake (Stomach [5]): 2.79 %ID | Drug uptake (Blood [6]): 1.89 % ID/g | Drug uptake (Kidney [7]): 1.82 % ID/g | Drug uptake (Heart [8]): 1.93 % ID/g | Drug uptake (Intestine [9]): 38.88 %ID | Drug uptake (Heart [10]): 2.44 % ID/g | Drug uptake (Blood [11]): 2.05 % ID/g | Drug uptake (Spleen [12]): 3.22 % ID/g | Drug uptake (Kidney [13]): 3.82 % ID/g | Drug uptake (Bone [14]): 1.27 % ID/g | Ratio (Brain [15]): 4.95 | Drug uptake (Liver [16]): 15.7 % ID/g | Drug uptake (Liver [17]): 10.72 % ID/g | Drug uptake (Brain [18]): 3.41 % ID/g | Drug uptake (Stomach [19]): 2.55 %ID | Drug uptake (Liver [20]): 4.39 % ID/g | Drug uptake (Lung [21]): 1.85 % ID/g | Drug uptake (Brain [22]): Not Active | Drug uptake (Spleen [23]): 1.6 % ID/g | logD at 0.05 h [24]: 3.53 | Drug uptake (Spleen [25]): 2.02 % ID/g | Drug uptake (Intestine [26]): 8.41 %ID | Ki [27]: 2.7 nM | Drug uptake (Lung [28]): 5.53 % ID/g | Drug uptake (Heart [29]): 5.95 % ID/g | Drug uptake (Blood [30]): 2.06 % ID/g | Drug uptake (Stomach [31]): 2.54 %ID | Drug uptake (Brain [32]): 1.76 % ID/g | Drug uptake (Brain [33]): 7.27 % ID/g | Drug uptake (Liver [34]): 3.19 % ID/g | Drug uptake (Bone [35]): 1.56 % ID/g | Drug uptake (Intestine [36]): 37.02 %ID | Drug uptake (Blood [37]): 3.57 % ID/g | Drug uptake (Spleen [38]): 1.32 % ID/g | Drug uptake (Intestine [39]): 21.45 %ID | Drug uptake (Heart [40]): 1.83 % ID/g | Drug uptake (Bone [41]): 1.88 % ID/g | Drug uptake (Brain [42]): 1.47 % ID/g | Drug uptake (Bone [43]): 2.08 % ID/g | Drug uptake (Lung [44]): 2.58 % ID/g
